# Laboratory results from article PMC8600646 (ACS Omega, 2021).
# Several values for one entry are separate records, joined by “and”; a condition that tells them apart may be missing. Identical values can stand only once. Like-named read-outs stand apart in the source and are kept apart here.
# Legend:
# [1] = Hydraulic radius calculated with the Stokes-Einstein equation; assay type: physicochemical; conditions: from Dred CV, 298K
# In short: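 Stokes–Einstein estimate that uses Dred from the CV fits, the measured solution viscosity and T = 298 K. Viscosities come from a concentric-cylinder rotational rheometer (KCl-based solutions) or a calibrated Ubbelohde glass viscometer (1 M H2SO4 and 15 wt % proline).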
# Cyclic voltammetry = assay type: physicochemical; conditions: for Dred (CV): 1 mM; for Dox (CV): oxidized species
# In short: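 Three-electrode cell: 3 mm glassy carbon working electrode (0.0707 cm2), Ag/AgCl in 3 M KCl reference, Pt wire counter. Electrode polished with 0.05 μm alumina and rinsed with water and methanol. Nitroxide starts at 1 mM; hydrotrope electrolytes readjusted to pH 7.0 (HCl) or, for the disulfonate, to about 0 (H2SO4). Triplicate CVs at 0.001–1 V/s, three cycles per rate.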
# [2] = Linear sweep voltammetry with rotating disk electrode; assay type: physicochemical; conditions: for Dox (LSV): oxidized species
# [3] = Electrochemical impedance spectroscopy; assay type: physicochemical
# In short: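 Glassy carbon rotating disk (5 mm; 0.196 cm2) with Ag/AgCl reference and Pt wire counter; polished as for CV. Solutions hold 1 mM reduced radical plus 1 mM oxidised form, made by bulk electrolysis at 0.75 V vs Ag/AgCl for 5–10 h. Run at open-circuit potential, 2500 rpm, 10 mV amplitude, 0.5–100000 Hz. Rct comes from a Nyquist fit, then j0, then k0 assuming α = 0.5.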
# [4] = cited from earlier work; for Dred, previously reported: aqueous solution
# [5] = cited from earlier work
# [6] = Viscosity measurements of hydrotrope solutions; assay type: physicochemical; conditions: 20 wt % hydrotrope in 1 M KCl, rotational rheometer
# In short: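 Rotational rheometer with concentric cylinder geometry over shear rates of 10 to 100/s. Solutions tested: 1 M KCl, 20 wt % NaXS and 20 wt % NapTS.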
# [7] = for 3,4-dimethylbenzenesulfonate; cited from earlier work
compound,measurement,setting,value
"CC1(C)CC(O)CC(C)(C)N1[O] [4-OH-TEMPO, 4-OH-TEMPO free radical]",hydraulic radius,[1]; 20 wt % NaXS,3.7 Å
same,hydraulic radius,[1]; 20 wt % NapTS,2.7 Å
same,hydraulic radius,[1]; no hydrotrope (1 M KCl),3.3 Å
same,formal reduction potential E0',"Cyclic voltammetry; 1 M KCl, no hydrotrope",0.59 ± 0.00 V vs Ag/AgCl and 0.59 V vs Ag/AgCl
same,Dred (CV),"Cyclic voltammetry; 1 M KCl, no hydrotrope",7.00 ± 0.24 × 10^–6 cm^2/s
same,standard rate constant k0 (CV),"Cyclic voltammetry; 1 M KCl, no hydrotrope, glassy carbon electrode",0.35 ± 0.14 cm/s
same,standard rate constant k0 (CV),Cyclic voltammetry; 20 wt % NaXS in 1 M KCl,0.48 ± 0.19 cm/s
same,Dred (CV),Cyclic voltammetry; 20 wt % NaXS in 1 M KCl,3.33 ± 0.04 × 10^–6 cm^2/s
same,formal reduction potential E0',"Cyclic voltammetry; 20 wt % NaXS in 1 M KCl, vs Ag/AgCl",0.59 ± 0.01 V
same,standard rate constant k0 (CV),Cyclic voltammetry; 20 wt % NapTS in 1 M KCl,0.95 ± 0.07 cm/s
same,Dred (CV),Cyclic voltammetry; 20 wt % NapTS in 1 M KCl,4.27 ± 0.14 × 10^–6 cm^2/s
same,formal reduction potential E0',"Cyclic voltammetry; 20 wt % NapTS in 1 M KCl, vs Ag/AgCl",0.59 ± 0.00 V
same,standard rate constant k0 (CV),Cyclic voltammetry; 20 wt % urea in 1 M KCl,0.78 ± 0.16 cm/s
same,Dred (CV),Cyclic voltammetry; 20 wt % urea in 1 M KCl,5.90 ± 0.07 × 10^–6 cm^2/s
same,formal reduction potential E0',"Cyclic voltammetry; 20 wt % urea in 1 M KCl, vs Ag/AgCl",0.59 ± 0.00 V
same,Dox (CV),"Cyclic voltammetry; 1 M KCl, no hydrotrope",6.82 ± 0.32 × 10^–6 cm^2/s
same,Dox (CV),Cyclic voltammetry; 20 wt % NaXS in 1 M KCl,3.50 ± 0.11 × 10^–6 cm^2/s
same,Dox (CV),Cyclic voltammetry; 20 wt % NapTS in 1 M KCl,4.92 ± 0.15 × 10^–6 cm^2/s
same,Dox (CV),Cyclic voltammetry; 20 wt % urea in 1 M KCl,5.55 ± 0.12 × 10^–6 cm^2/s
same,Dred (LSV),"[2]; 1 M KCl, no hydrotrope",10.53 × 10^–6 cm^2/s
same,standard rate constant k0 (LSV),"[2]; 1 M KCl, no hydrotrope",0.09 ± 0.07 cm/s
same,Dred (LSV),[2]; 20 wt % NaXS in 1 M KCl,6.63 × 10^–6 cm^2/s
same,standard rate constant k0 (LSV),[2]; 20 wt % NaXS in 1 M KCl,0.12 ± 0.11 cm/s
same,Dred (LSV),[2]; 20 wt % NapTS in 1 M KCl,8.53 × 10^–6 cm^2/s
same,standard rate constant k0 (LSV),[2]; 20 wt % NapTS in 1 M KCl,0.32 ± 0.33 cm/s
same,Dox (LSV),"[2]; 1 M KCl, no hydrotrope",6.03 × 10^–6 cm^2/s
same,Dox (LSV),[2]; 20 wt % NaXS in 1 M KCl,3.76 × 10^–6 cm^2/s
same,Dox (LSV),[2]; 20 wt % NapTS in 1 M KCl,4.40 × 10^–6 cm^2/s
same,standard rate constant k0 (EIS),"[3]; 1 M KCl, no hydrotrope",0.08 ± 0.00 cm/s
same,standard rate constant k0 (EIS),[3]; 20 wt % NaXS in 1 M KCl,0.29 ± 0.11 cm/s
same,standard rate constant k0 (EIS),[3]; 20 wt % NapTS in 1 M KCl,0.12 ± 0.01 cm/s
same,"Dred, previously reported",[4]; ref 11,29.5 × 10^–6 cm^2/s
same,"Dred, previously reported",[4]; ref 42,7.7 × 10^–6 cm^2/s
same,formal reduction potential E0',[4]; circumneutral pH,0.59 V vs Ag/AgCl
"Cc1cc2nc3c(=O)[nH]c(=O)nc-3n(C[C@H](O)[C@H](O)[C@H](O)COP(=O)(O)O)c2cc1C [FMN, riboflavin-5′-monophosphate]",aqueous solubility,"[5]; 1.0 M KOH, no hydrotrope",100 mM
"Oc1ccc(O)cc1 [hydroquinone, benzene-1,4-diol, reference compound]",solubility,"[5]; deionized water, 4.0 M urea",1500 mM
sodium xylenesulfonate [NaXS],viscosity of solution,[6],1.8 × 10^–3 Pa·s
same,pKA,[7],10.36
